Where only a bound is given, the exact number is not on record here.

The nature of test [1]: Inhibition of c-terminally truncated N-terminal 8xHis-tagged human Bcl-xL deletion mutant expressed in Escherichia coli BL21 (DE3) after 2 hrs by fluorescence polarization assay.
For test [2], the target named is T1, Apoptosis regulator Bcl-2 (Homo sapiens, UniProt P10415). Kind of test: Inhibition of N-terminal 6xHis-tagged human Bcl-2 expressed in Escherichia coli BL21 (DE3) after 2 hrs by fluorescence polarization assay.
Test [3] deals with T1, Apoptosis regulator Bcl-2.
Test [4] can be described thus: Cytotoxicity against human NCI-H146 cells assessed as growth inhibition after 4 days by WST-8 assay. It is filed as functional, cell-based. The following applies: NCI-H146, 96 h. Background: Formazan colour is commonly taken as a measure of viable cells.
The test system of test [5] is NCI-H1417. Kind of test: Cytotoxicity against human H1417 cells assessed as growth inhibition after 4 days by WST-8 assay. It is filed as functional, cell-based. The conditions noted are these: NCI-H1417, 96 h.
For test [6], the system named is NCI-H146. Description: Induction of apoptosis in human NCI-H146 cells assessed as cell viability after 24 hrs by trypan blue exclusion assay. It counts as functional, cell-based. Put shortly: (§1)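 H146 cells exposed to a range of compound concentrations for 24 hr, then harvested and stained with trypan blue. Cells staining blue or looking morphologically unhealthy were scored as dead. At least 100 cells counted per sample.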

Test [7] relates to NCI-H146. Kind of test: Induction of apoptosis in human NCI-H146 cells assessed as cell viability at 30 to 100 nM after 24 hrs by trypan blue exclusion assay. It is filed as functional. Put shortly:
as §1

T1 sequence (P10415 whole entry): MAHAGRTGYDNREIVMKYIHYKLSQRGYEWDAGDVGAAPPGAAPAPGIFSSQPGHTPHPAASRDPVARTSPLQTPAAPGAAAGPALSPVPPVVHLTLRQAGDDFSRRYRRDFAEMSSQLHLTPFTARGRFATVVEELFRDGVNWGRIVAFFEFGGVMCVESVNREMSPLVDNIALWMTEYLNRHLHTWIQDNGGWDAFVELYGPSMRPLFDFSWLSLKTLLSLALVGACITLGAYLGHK

In test [1], `Cc1c(C(=O)NCCCN2CCN(C)CC2)c(-c2cccc(N3CCN(c4ccc(NS(=O)(=O)c5cccc(Cl)c5)cc4)CC3)c2)c(-c2ccc(Cl)cc2)n1C` returned an IC50 of 1060 nM.

For the compound `Cc1c(C(=O)NCCCN2CCN(C)CC2)c(-c2cccc(N3CCN(c4ccc(NS(=O)(=O)c5cccc(F)c5)cc4)CC3)c2)c(-c2ccc(Cl)cc2)n1C`, in test [1], 1310 nM corresponded to half-maximal inhibition (IC50).

Compound `Cc1c(C(=O)NCCCN2CCN(C)CC2)c(-c2cccc(N3CCN(c4ccc(NS(=O)(=O)c5ccccc5)cc4)CC3)c2)c(-c2ccc(Cl)cc2)n1C` displayed an IC50 in test [1] of 3730 nM.

For the compound `Cc1c(C(=O)NCCCN2CCN(C)CC2)c(-c2cccc(N3CCN(c4ccc(NS(=O)(=O)c5cccc([N+](=O)[O-])c5)cc4)CC3)c2)c(-c2ccc(Cl)cc2)n1C`, in test [1], inhibition was half-maximal at 131 nM (IC50).

`Cc1c(C(=O)O)c(-c2cccc(N3CCN(c4ccc(NS(=O)(=O)c5ccc(N[C@H](CCN6CCOCC6)CSc6ccccc6)c(S(=O)(=O)C(F)(F)F)c5)cc4)CC3)c2)c(-c2ccc(Cl)cc2)n1C`: the IC50 in test [1] came out at 10.8 nM; in test [2] it was 55.2 nM. This compound displayed an inhibition constant (Ki) in test [3] of 14.1 nM.

For `CCCCn1c(C)c(C(=O)O)c(-c2cccc(N3CCN(c4ccc(NS(=O)(=O)c5ccc(N[C@H](CCN6CCC(O)CC6)CSc6ccccc6)c(S(=O)(=O)C(F)(F)F)c5)cc4)CC3)c2)c1-c1ccc(Cl)cc1`, the IC50 in test [4] worked out at 128 nM; in test [1], 6.3 nM; in test [2], 78.2 nM; in test [5], 97 nM. Further, the Ki in test [3] is 20 nM.

As to `COc1cccc(S(=O)(=O)Nc2ccc(N3CCN(c4cccc(-c5c(C(=O)NCCCN6CCN(C)CC6)c(C)n(C)c5-c5ccc(Cl)cc5)c4)CC3)cc2)c1`, in test [1], the IC50 is 2160 nM.

On to `Cc1c(C(=O)NCCCN2CCN(C)CC2)c(-c2cccc(N3CCN(c4ccc(NS(=O)(=O)c5cccc(C(C)(C)C)c5)cc4)CC3)c2)c(-c2ccc(Cl)cc2)n1C`, for which the concentration for half-maximal inhibition (IC50) in test [1] amounted to 744 nM.

As to `Cc1c(C(=O)O)c(-c2cccc(N3CCN(c4ccc(NS(=O)(=O)c5ccc(N[C@H](CCN6CCCC6)CSc6ccccc6)c(S(=O)(=O)C(F)(F)F)c5)cc4)CC3)c2)c(-c2ccc(Cl)cc2)n1C`, the IC50 in test [4] is 87 nM; in test [1], 10.7 nM; in test [2], 8.3 nM; in test [5], 106 nM. In test [3], the affinity corresponds to a Ki of 1.8 nM.

For the compound `Cc1c(C(=O)NCCCN2CCN(C)CC2)c(-c2cccc(N3CCN(c4ccc(NS(=O)(=O)c5cccc(S(=O)(=O)C6CC6)c5)cc4)CC3)c2)c(-c2ccc(Cl)cc2)n1C`, inhibition in test [1] was half-maximal at 1040 nM (IC50).

Regarding `Cc1c(C(=O)O)c(-c2cccc(N3CCN(c4ccc(NS(=O)(=O)c5ccc(N[C@H](CCN6CCC6)CSc6ccccc6)c(S(=O)(=O)C(F)(F)F)c5)cc4)CC3)c2)c(-c2ccc(Cl)cc2)n1C`, the 50% inhibitory concentration (IC50) in test [4] was 86 nM; in test [1], 16.5 nM; in test [2] it was 7.5 nM; in test [5], 126 nM. In test [3], this compound registered a Ki of 1.7 nM.

In test [1], `Cc1c(C(=O)NCCCN2CCN(C)CC2)c(-c2cccc(N3CCN(c4ccc(NS(=O)(=O)c5cccc(S(C)(=O)=O)c5)cc4)CC3)c2)c(-c2ccc(Cl)cc2)n1C` came in with an IC50 of 1920 nM.

Turning to `CCCn1c(C)c(C(=O)O)c(-c2cccc(N3CCN(c4ccc(NS(=O)(=O)c5ccc(N[C@H](CCN6CCC(O)CC6)CSc6ccccc6)c(S(=O)(=O)C(F)(F)F)c5)cc4)CC3)c2)c1-c1ccc(Cl)cc1`, the half-maximal inhibitory concentration (IC50) in test [4] came out at 128 nM; in test [1] it was 8.2 nM; in test [2] it was 30.1 nM; in test [5], 105 nM. This compound had an inhibitory constant (Ki) in test [3] of 7.5 nM.

On to `Cc1c(C(=O)O)c(-c2cccc(N3CCN(c4ccc(NS(=O)(=O)c5ccc(N[C@H](CCN(C)C)CSc6ccccc6)c(S(=O)(=O)C(F)(F)F)c5)cc4)CC3)c2)c(-c2ccc(Cl)cc2)n1C`, for which the results for the IC50 in test [1] and in test [2] were 5.1 nM and 9.2 nM, respectively. The same compound registered a Ki in test [3] of 2.1 nM.

In test [1], `Cc1cccc(S(=O)(=O)Nc2ccc(N3CCN(c4cccc(-c5c(C(=O)NCCCN6CCN(C)CC6)c(C)n(C)c5-c5ccc(Cl)cc5)c4)CC3)cc2)c1` displayed a 50% inhibitory concentration (IC50) of 1990 nM.

In test [1], `Cc1c(C(=O)NCCCN2CCN(C)CC2)c(-c2cccc(N3CCN(c4ccc(NS(=O)(=O)c5cccc(OC(C)C)c5)cc4)CC3)c2)c(-c2ccc(Cl)cc2)n1C` yielded an IC50 of 1050 nM.

Regarding `Cc1c(C(=O)O)c(-c2cccc(N3CCN(c4ccc(NS(=O)(=O)c5ccc(N[C@H](CCN(C)C)CSc6ccccc6)c([N+](=O)[O-])c5)cc4)CC3)c2)c(-c2ccc(Cl)cc2)n1C`, the inhibitory constant (Ki) in test [3] was less than 1 nM.

As for `Cc1c(C(=O)O)c(-c2cccc(N3CCN(c4ccc(NS(=O)(=O)c5ccc(N[C@H](CCN6CCC(C)(O)CC6)CSc6ccccc6)c(S(=O)(=O)C(F)(F)F)c5)cc4)CC3)c2)c(-c2ccc(Cl)cc2)n1C`, the half-maximal inhibitory concentration (IC50) in test [4] amounted to 171 nM; in test [1], 21.8 nM; in test [2], 18.6 nM; in test [5], 179 nM. Further, the Ki in test [3] is 4.6 nM.

The compound `CCc1cccc(S(=O)(=O)Nc2ccc(N3CCN(c4cccc(-c5c(C(=O)NCCCN6CCN(C)CC6)c(C)n(C)c5-c5ccc(Cl)cc5)c4)CC3)cc2)c1` displayed an IC50 in test [1] of 1950 nM.

As to `Cc1c(C(=O)O)c(-c2cccc(N3CCN(c4ccc(NS(=O)(=O)c5ccc(N[C@H](CCN6CC(O)C6)CSc6ccccc6)c(S(=O)(=O)C(F)(F)F)c5)cc4)CC3)c2)c(-c2ccc(Cl)cc2)n1C`, the IC50 in test [4] was 241 nM; in test [1], 10.5 nM; in test [2] it was 7.7 nM; in test [5] it was 299 nM. In test [3], this compound returned a Ki of 1.7 nM.

For `CCOc1cccc(S(=O)(=O)Nc2ccc(N3CCN(c4cccc(-c5c(C(=O)NCCCN6CCN(C)CC6)c(C)n(C)c5-c5ccc(Cl)cc5)c4)CC3)cc2)c1`, the IC50 in test [1] worked out at 3650 nM.

`CCS(=O)(=O)c1cccc(S(=O)(=O)Nc2ccc(N3CCN(c4cccc(-c5c(C(=O)NCCCN6CCN(C)CC6)c(C)n(C)c5-c5ccc(Cl)cc5)c4)CC3)cc2)c1` came in with a concentration for half-maximal inhibition (IC50) in test [1] of 954 nM.

The compound `Cc1c(C(=O)NCCCN2CCN(C)CC2)c(-c2cccc(N3CCN(c4ccc(NS(=O)(=O)c5cccc(Br)c5)cc4)CC3)c2)c(-c2ccc(Cl)cc2)n1C` displayed an IC50 in test [1] of 499 nM.

Regarding `CN(C)CC[C@H](CSc1ccccc1)Nc1ccc(S(=O)(=O)NC(=O)c2ccc(N3CCN(Cc4ccccc4-c4ccc(Cl)cc4)CC3)cc2)cc1[N+](=O)[O-]` [ABT 737], the Activity entry is “Dose-dependent effect” in test [6] and greater than 50% in test [7].

As for `Cc1c(C(=O)O)c(-c2cccc(N3CCN(c4ccc(NS(=O)(=O)c5ccc(N[C@H](CCN6CCCCC6)CSc6ccccc6)c(S(=O)(=O)C(F)(F)F)c5)cc4)CC3)c2)c(-c2ccc(Cl)cc2)n1C`, the IC50 came out at 133 nM in test [4], 12.1 nM in test [1], 15.6 nM in test [2] and 171 nM in test [5]. Besides, the Ki in test [3] came out at 3.8 nM.

For `Cc1c(C(=O)NCCCN2CCN(C)CC2)c(-c2cccc(N3CCN(c4ccc(NS(=O)(=O)c5cccc(OC(F)(F)F)c5)cc4)CC3)c2)c(-c2ccc(Cl)cc2)n1C`, in test [1], the midpoint of inhibition, the IC50, lay at 1650 nM.

In general, IC50 refers to the point on the concentration scale where inhibition reaches its midpoint. For orientation: Ki means a dissociation constant, usually derived from enzyme kinetics or from competition with a known ligand. Low values mean higher affinity, high ones lower affinity.

(Values after ChEMBL document CHEMBL2169845 (J Med Chem, 2012).)
